{
  "source": "ChEMBL document CHEMBL2417383",
  "about": "“Assay platform for clinically relevant metallo-β-lactamases” (J Med Chem, 2013)",
  "key": {"[1]": {"experiment": "Chemical stability of the compound in buffer assessed as compound hydrolysis after 8 hrs", "type": "physicochemical", "procedure,_shortened": "(§1)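 Substrate autohydrolysis was followed in aqueous assay buffer at room temperature over time, up to at least 8 h.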"}, "[2]": {"experiment": "Chemical stability of the compound in aqueous solution", "type": "physicochemical", "settings": "buffer", "procedure,_shortened": "as §1"}, "[3]": {"test_system": "BL21-DE3"}, "[4]": {"test_system": "BL21-DE3", "remark": "listed apart in the source"}, "[5]": {"test_system": "BL21-DE3", "remark": "listed apart in the source"}, "[6]": {"test_system": "BL21-DE3", "remark": "listed apart in the source"}, "[7]": {"test_system": "BL21-DE3", "remark": "listed apart in the source"}, "[8]": {"experiment": "Inhibition of recombinant SPM-1 (unknown origin) expressed in Escherichia coli BL21 (DE3) cells using FC4 as substrate assessed as residual activity at 1 mM preincubated for 10 mins prior to substrate addition by fluorescence-based assay relative to control", "procedure,_shortened": "(§2)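 Mature SPM-1, E. coli codon-optimized, with N-terminal His6 tag cleavable by 3C protease, was expressed from pOPINF in E. coli BL21(DE3) pLysS in 2TY and purified to >95%. […] Fluorescence was read at λex 380/λem 460 nm and residual activity calculated.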"}, "[9]": {"test_system": "BL21-DE3", "experiment": "Inhibition of recombinant SPM-1 (unknown origin) expressed in Escherichia coli BL21 (DE3) cells using FC4 as substrate assessed as residual activity at 200 uM preincubated for 10 mins prior to substrate addition by fluorescence-based assay relative to control", "procedure,_shortened": "as §2"}},
  "data": [
    {"compound": "O=C(Cc1ccccc1)N[C@@H]1C(=O)N2C(C(=O)O)=C(COc3ccc4ccc(=O)oc4c3)C[S+]([O-])[C@H]12", "note": "(stereo partly specified)", "values": [
      {"measurement": "Stability", "setting": "[1]", "value": "Stable"},
      {"measurement": "Stability", "setting": "[2]", "value": "Stable"}
    ]},
    {"compound": "O=C(Cc1cccs1)N[C@@H]1C(=O)N2C(C(=O)O)=C(/C=C/c3ccc([N+](=O)[O-])cc3[N+](=O)[O-])CS[C@H]12", "values": [
      {"measurement": "Km", "setting": "[3]", "value": 7.2, "unit": "µM"},
      {"measurement": "kcat", "setting": "[3]", "value": 226, "unit": "s⁻¹"},
      {"measurement": "Km", "setting": "[4]", "value": 55.7, "unit": "µM"},
      {"measurement": "kcat", "setting": "[4]", "value": 2790, "unit": "s⁻¹"},
      {"measurement": "Km", "setting": "[5]", "value": 8.1, "unit": "µM"},
      {"measurement": "kcat", "setting": "[5]", "value": 14.9, "unit": "s⁻¹"},
      {"measurement": "Km", "setting": "[6]", "value": 8.8, "unit": "µM"},
      {"measurement": "kcat", "setting": "[6]", "value": 25.3, "unit": "s⁻¹"},
      {"measurement": "Km", "setting": "[7]", "value": 16, "unit": "µM"},
      {"measurement": "kcat", "setting": "[7]", "value": 0.7, "unit": "s⁻¹"}
    ]},
    {"compound": "O=C(N[C@@H](Cc1c[nH]c2ccccc12)C(=O)O)c1nc(Cl)c2ccccc2c1O", "values": [
      {"measurement": "Activity", "setting": "[8]", "value": "< 5", "unit": "%"}
    ]},
    {"compound": "O=C(O)CC[C@H](NC(=O)c1nc(Cl)c2ccccc2c1O)C(=O)O", "values": [
      {"measurement": "Activity", "setting": "[8]", "value": "< 5", "unit": "%"}
    ]},
    {"compound": "O=C(Cc1ccccc1)N[C@@H]1C(=O)N2C(C(=O)O)=C(COc3ccc4ccc(=O)oc4c3)CS(=O)(=O)[C@H]12", "values": [
      {"measurement": "Stability", "setting": "[1]", "value": "Stable"},
      {"measurement": "Stability", "setting": "[2]", "value": "Stable"}
    ]},
    {"compound": "O=C(O)CC[C@@H](NC(=O)c1nc(Cl)c2ccccc2c1O)C(=O)O", "values": [
      {"measurement": "Activity", "setting": "[8]", "value": "< 5", "unit": "%"}
    ]},
    {"compound": "O=C(O)C[C@@H](NC(=O)c1nc(Cl)c2ccccc2c1O)C(=O)O", "values": [
      {"measurement": "Activity", "setting": "[8]", "value": "< 5", "unit": "%"}
    ]},
    {"compound": "O=C(N[C@H](Cc1c[nH]c2ccccc12)C(=O)O)c1nc(Cl)c2ccccc2c1O", "values": [
      {"measurement": "Activity", "setting": "[8]", "value": "< 5", "unit": "%"}
    ]},
    {"compound": "CC(C)C[C@@H](NC(=O)c1nc(Cl)c2ccccc2c1O)C(=O)O", "values": [
      {"measurement": "Activity", "setting": "[9]", "value": 32, "unit": "%"},
      {"measurement": "Activity", "setting": "[8]", "value": "< 5", "unit": "%"}
    ]},
    {"compound": "CC(C)C[C@H](NC(=O)c1nc(Cl)c2ccccc2c1O)C(=O)O", "values": [
      {"measurement": "Activity", "setting": "[9]", "value": 26, "unit": "%"},
      {"measurement": "Activity", "setting": "[8]", "value": "< 5", "unit": "%"}
    ]},
    {"compound": "CC(C)[C@@H](NC(=O)c1nc(Cl)c2ccccc2c1O)C(=O)O", "values": [
      {"measurement": "Activity", "setting": "[8]", "value": 16, "unit": "%"}
    ]},
    {"compound": "CC(C)[C@H](NC(=O)c1nc(Cl)c2ccccc2c1O)C(=O)O", "values": [
      {"measurement": "Activity", "setting": "[8]", "value": 16, "unit": "%"}
    ]},
    {"compound": "O=C(O)C[C@H](NC(=O)c1nc(Cl)c2ccccc2c1O)C(=O)O", "values": [
      {"measurement": "Activity", "setting": "[8]", "value": "< 5", "unit": "%"}
    ]}
  ]
}
